{"source": "ChEMBL document CHEMBL1124580", "about": "“Opioid agonist and antagonist activities of peripherally selective derivatives of naltrexamine and oxymorphamine” (J Med Chem, 1989)", "key": {"Cavia porcellus [1]": {"species": "Cavia porcellus", "assay": "Maximum percent inhibition of electrically stimulated twitch in guinea pig ileal longitudinal muscle(GPI) preparation", "assay_type": "functional", "conditions": "Muscle tissue", "procedure,_shortened": "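Guinea pig ileal longitudinal muscle, electrically stimulated. Maximum percent inhibition of the twitch determined at 1 μM. Values are means ± SE, with number of experiments.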"}, "Cavia porcellus [2]": {"species": "Cavia porcellus", "assay": "Antagonistic activity against morphine in guinea pig ileal longitudinal muscle(GPI) preparation", "assay_type": "functional, Muscle tissue", "procedure,_shortened": "(§1)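 Guinea pig ileal longitudinal muscle, electrically stimulated twitch. Antagonism measured against morphine. Ke = [antagonist]/(IC50 ratio − 1); the IC50 ratio is morphine IC50 with antagonist over its control IC50 in the same preparation. Values are means ± SE, with number of experiments.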"}, "[3]": {"assay": "(§2) Potency against opioid receptor relative to morphine", "assay_type": "functional", "procedure,_shortened": "(§3)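 Guinea pig ileal longitudinal muscle, electrically stimulated twitch. Agonist potency taken as IC50 for twitch inhibition and as potency ratio relative to morphine (morphine = 1). Values are means ± SE, with number of experiments.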"}, "[4]": {"molecular_target": "T1, Opioid receptors; mu/kappa/delta (Homo sapiens, UniProt P41145+P41143+P35372)", "T1 sequence (P35372 whole entry, looked up)": "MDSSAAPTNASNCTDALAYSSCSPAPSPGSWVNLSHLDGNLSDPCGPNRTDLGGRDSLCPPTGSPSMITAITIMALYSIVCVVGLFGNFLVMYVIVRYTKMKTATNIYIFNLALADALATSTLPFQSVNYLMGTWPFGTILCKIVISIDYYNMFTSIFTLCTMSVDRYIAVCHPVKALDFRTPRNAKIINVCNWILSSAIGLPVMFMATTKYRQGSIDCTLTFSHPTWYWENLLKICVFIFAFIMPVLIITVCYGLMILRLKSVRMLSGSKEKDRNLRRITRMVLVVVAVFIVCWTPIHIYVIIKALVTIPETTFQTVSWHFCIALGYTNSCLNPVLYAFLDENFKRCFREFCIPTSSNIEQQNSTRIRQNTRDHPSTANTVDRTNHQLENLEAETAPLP", "T1 sequence (P41143 whole entry, looked up)": "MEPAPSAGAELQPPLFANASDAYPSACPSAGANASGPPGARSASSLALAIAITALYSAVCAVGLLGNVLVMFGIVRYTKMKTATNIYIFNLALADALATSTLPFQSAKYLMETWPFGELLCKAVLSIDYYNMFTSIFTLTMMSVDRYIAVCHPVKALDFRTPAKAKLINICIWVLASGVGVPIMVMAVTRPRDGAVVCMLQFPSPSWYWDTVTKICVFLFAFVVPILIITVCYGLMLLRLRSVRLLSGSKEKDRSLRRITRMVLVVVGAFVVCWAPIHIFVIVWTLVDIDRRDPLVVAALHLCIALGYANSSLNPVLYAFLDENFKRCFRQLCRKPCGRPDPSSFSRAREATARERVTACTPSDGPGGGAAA", "T1 sequence (P41145 whole entry, looked up)": "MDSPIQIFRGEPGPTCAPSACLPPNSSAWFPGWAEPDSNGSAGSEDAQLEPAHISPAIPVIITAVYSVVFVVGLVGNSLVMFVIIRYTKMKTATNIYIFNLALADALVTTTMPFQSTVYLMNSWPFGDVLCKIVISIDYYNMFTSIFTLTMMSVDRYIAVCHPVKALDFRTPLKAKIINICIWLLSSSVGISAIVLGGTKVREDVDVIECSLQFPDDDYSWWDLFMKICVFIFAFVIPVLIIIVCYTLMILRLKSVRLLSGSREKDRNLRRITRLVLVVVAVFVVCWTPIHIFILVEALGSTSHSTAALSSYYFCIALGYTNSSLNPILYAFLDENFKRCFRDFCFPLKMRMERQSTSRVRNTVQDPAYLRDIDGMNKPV", "assay": "Opioid receptor agonistic potency in guinea pig ileal longitudinal muscle(GPI) preparation", "assay_type": "functional, Cavia porcellus", "conditions": "target entry is the homologue from another species", "procedure,_shortened": "as §3"}, "Mus musculus [5]": {"test_system": "Mus musculus", "assay": "Peak antinociceptive potency of compound, 20 min after intracerebro ventricular administration into mice", "assay_type": "functional", "procedure,_shortened": "(§4)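 Male Swiss–Webster mice, tail-flick antinociception. Compounds given icv, iv or po, with ED50 taken at peak effect. Some ED50s were estimated from two dose levels. Where drug was insufficient, an approximate range was based on one dose level.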"}, "Mus musculus [6]": {"test_system": "Mus musculus", "assay": "Peak antinociceptive potency of compound, 40 min after intravenous administration into mice", "assay_type": "functional", "procedure,_shortened": "as §4"}, "Mus musculus [7]": {"test_system": "Mus musculus", "assay": "Peak antinociceptive potency of compound, 20 min after intravenous administration into mice", "assay_type": "functional", "procedure,_shortened": "as §4"}, "Mus musculus [8]": {"test_system": "Mus musculus", "assay": "Peak antinociceptive potency of compound, 60 min after peroral administration into mice", "assay_type": "functional", "conditions": "po, 1 h", "procedure,_shortened": "as §4"}, "[9]": {"molecular_target": "T1, Opioid receptors; mu/kappa/delta", "assay": "as §2", "assay_type": "functional", "conditions": "Cavia porcellus", "procedure,_shortened": "as §3"}, "Mus musculus [10]": {"test_system": "Mus musculus", "assay": "Peak antinociceptive potency of compound, 40 min after intracerebro ventricular administration into mice", "assay_type": "functional", "procedure,_shortened": "as §4"}, "Mus musculus [11]": {"test_system": "Mus musculus", "assay": "Dose required to produce equivalent antagonism of morphine activity after intravenous administration of compound", "assay_type": "functional", "procedure,_shortened": "(§5)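 Mouse tail-flick assay against sc morphine. Antagonist dosed icv, iv or po. Equiactive dose calculated as the dose required to double the morphine ED50, [dose/(DR − 1)]. icv doses were also expressed per kg body weight.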"}, "[12]": {"assay": "Antagonistic potency, 90 min after intravenous administration of compound (18.3 u mol/kg), in mice (tail flick assay)", "assay_type": "functional", "procedure,_shortened": "(§6)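 Male Swiss–Webster mice, tail-flick antinociception. Morphine given sc and tested 30 min after injection. Antagonist given icv (0.01 nmol), iv (18.3 μmol/kg) or po (91.7 μmol/kg), timed so both drugs were at peak (antagonist peaks 60, 90 and 120 min).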"}, "[13]": {"assay": "Antagonistic potency, 120 min after […] administration of compound (91.7 u mol/kg), in mice (tail flick assay)", "assay_type": "functional", "procedure,_shortened": "as §6"}, "Mus musculus [14]": {"test_system": "Mus musculus", "assay": "Antagonistic potency, 60 min after intracerebro ventricular administration of compound (0.01n mol), in mice (tail flick assay)", "assay_type": "functional", "conditions": "central, 1 h", "procedure,_shortened": "as §6"}, "Mus musculus [15]": {"test_system": "Mus musculus", "assay": "Antagonistic potency, 90 min after […] administration of compound (18.3 u mol/kg), in mice (tail flick assay)", "assay_type": "functional", "conditions": "1.5 h", "procedure,_shortened": "as §6"}, "Mus musculus [16]": {"test_system": "Mus musculus", "assay": "Peak effect of agonistic potency 10 min after intracerebro ventricular administration, in mice (acetic acid writhing assay)", "assay_type": "functional", "procedure,_shortened": "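Mouse acetic acid writhing assay. Compound given icv or po. […] Expressed as nmol/mouse (icv) or […] (po).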"}, "Cavia porcellus [17]": {"species": "Cavia porcellus", "assay": "Antagonistic activity against morphine in guinea pig ileal longitudinal muscle(GPI) preparation; Agonism was too strong to test for antagonism", "assay_type": "functional", "conditions": "Muscle tissue, filed as agonist", "procedure,_shortened": "as §1"}, "Mus musculus [18]": {"test_system": "Mus musculus", "assay": "Dose required to produce equivalent antagonism of morphine activity after peroral administration of compound", "assay_type": "functional", "procedure,_shortened": "as §5"}, "[19]": {"assay": "Antagonistic potency,60 min after intracerebro ventricular administration of compound ([…]), in mice (tail flick assay)", "assay_type": "functional", "procedure,_shortened": "as §6"}, "Mus musculus [20]": {"test_system": "Mus musculus", "assay": "Antagonistic potency, 120 min after […] administration of compound (91.7u mol/kg), in mice (tail flick assay)", "assay_type": "functional", "conditions": "2 h", "procedure,_shortened": "as §6"}, "Mus musculus [21]": {"test_system": "Mus musculus", "assay": "Peak antinociceptive potency of compound, 40 min after intracerebro ventricular administration nto mice", "assay_type": "functional", "procedure,_shortened": "as §4"}}, "data": [{"smiles": "O=C(O)CCC(=O)NC1CC[C@@]2(O)[C@H]3Cc4ccc(O)c5c4[C@@]2(CCN3CC2CC2)[C@H]1O5", "note": "(some centres not stated)", "values": [{"measurement": "IC50", "setting": "Cavia porcellus [1]", "result": 56, "unit": "nM"}, {"measurement": "Ke", "setting": "Cavia porcellus [2]", "result": 24.8, "unit": "nM"}]}, {"smiles": "O=C(O)COCC(=O)NC1CC[C@@]2(O)[C@H]3Cc4ccc(O)c5c4[C@@]2(CCN3CC2CC2)[C@H]1O5", "note": "(some centres not stated)", "values": [{"measurement": "IC50", "setting": "Cavia porcellus [1]", "result": 38, "unit": "nM"}, {"measurement": "Ke", "setting": "Cavia porcellus [2]", "result": 6.2, "unit": "nM"}]}, {"smiles": "CN1CC[C@]23c4c5ccc(O)c4O[C@H]2C(NC(=O)C(N)CC(=O)O)CC[C@@]3(O)[C@H]1C5", "note": "(some centres not stated)", "values": [{"measurement": "Ratio", "setting": "[3]", "result": 6.1}, {"measurement": "IC50", "setting": "[4]", "result": 31, "unit": "nM"}, {"measurement": "ED50", "setting": "Mus musculus [5]", "result": 1110.44, "unit": "nM mouse-1"}, {"measurement": "ED50", "setting": "Mus musculus [6]", "result": "< 20", "unit": "µmol/kg"}]}, {"smiles": "CN1CC[C@]23c4c5ccc(O)c4O[C@H]2C(NC(=O)/C=C\\C(=O)O)CC[C@@]3(O)[C@H]1C5", "note": "(some centres not stated)", "values": [{"measurement": "ED50", "setting": "Mus musculus [7]", "result": 11, "unit": "µmol/kg"}, {"measurement": "Ratio", "setting": "[3]", "result": 2.6}, {"measurement": "IC50", "setting": "[4]", "result": 39, "unit": "nM"}, {"measurement": "ED50", "setting": "Mus musculus [8]", "result": 20, "unit": "µmol/kg"}, {"measurement": "ED50", "setting": "Mus musculus [5]", "result": 0.17, "unit": "nM mouse-1"}]}, {"smiles": "O=C(O)CNC1CC[C@@]2(O)[C@H]3Cc4ccc(O)c5c4[C@@]2(CCN3CC2CC2)[C@H]1O5", "note": "(some centres not stated)", "values": [{"measurement": "IC50", "setting": "Cavia porcellus [1]", "result": 37, "unit": "nM"}, {"measurement": "Ke", "setting": "Cavia porcellus [2]", "result": 24.4, "unit": "nM"}]}, {"smiles": "O=C(O)CCCC(=O)NC1CC[C@@]2(O)[C@H]3Cc4ccc(O)c5c4[C@@]2(CCN3CC2CC2)[C@H]1O5", "note": "(some centres not stated)", "values": [{"measurement": "IC50", "setting": "Cavia porcellus [1]", "result": 41, "unit": "nM"}, {"measurement": "Ke", "setting": "Cavia porcellus [2]", "result": 28, "unit": "nM"}]}, {"smiles": "CN1CC[C@]23c4c5ccc(O)c4O[C@H]2C(NC(=O)COCC(=O)O)CC[C@@]3(O)[C@H]1C5", "note": "(some centres not stated)", "values": [{"measurement": "Ratio", "setting": "[9]", "result": 3.1}, {"measurement": "IC50", "setting": "[4]", "result": 27, "unit": "nM"}, {"measurement": "ED50", "setting": "Mus musculus [8]", "result": "> 25", "unit": "µmol/kg"}, {"measurement": "ED50", "setting": "Mus musculus [6]", "result": "< 20", "unit": "µmol/kg"}, {"measurement": "ED50", "setting": "Mus musculus [10]", "result": 0.25, "unit": "nM mouse-1"}]}, {"smiles": "CN1CC[C@]23c4c5ccc(O)c4O[C@H]2C(NC(=O)/C=C/C(=O)O)CC[C@@]3(O)[C@H]1C5", "note": "(some centres not stated)", "values": [{"measurement": "Ratio", "setting": "[3]", "result": 1.5}, {"measurement": "IC50", "setting": "[4]", "result": 130, "unit": "nM"}]}, {"smiles": "O=C(O)/C=C/C(=O)NC1CC[C@@]2(O)[C@H]3Cc4ccc(O)c5c4[C@@]2(CCN3CC2CC2)[C@H]1O5", "note": "(some centres not stated)", "values": [{"measurement": "IC50", "setting": "Cavia porcellus [1]", "result": 6, "unit": "nM"}, {"measurement": "Ke", "setting": "Cavia porcellus [2]", "result": 8.4, "unit": "nM"}]}, {"smiles": "NC(CC(=O)O)C(=O)NC1CC[C@@]2(O)[C@H]3Cc4ccc(O)c5c4[C@@]2(CCN3CC2CC2)[C@H]1O5", "note": "(some centres not stated)", "values": [{"measurement": "Dose", "setting": "Mus musculus [11]", "result": 1.63, "unit": "µM/kg"}, {"measurement": "Dose ratio", "setting": "[12]", "result": 12.2}, {"measurement": "Dose ratio", "setting": "[13]", "result": 3}, {"measurement": "ED50", "setting": "Mus musculus [14]", "result": 58, "unit": "µmol/kg"}, {"measurement": "ED50", "setting": "Mus musculus [15]", "result": 168, "unit": "µmol/kg"}, {"measurement": "ED50", "setting": "Mus musculus [16]", "result": 0.024, "unit": "nM mouse-1"}, {"measurement": "Ke", "setting": "Cavia porcellus [17]", "result": "Agonism was too strong to test for antagonism"}, {"measurement": "Dose", "setting": "Mus musculus [18]", "result": 45.85, "unit": "µM/kg"}, {"measurement": "Dose ratio", "setting": "[19]", "result": 4.2}, {"measurement": "IC50", "setting": "Cavia porcellus [1]", "result": 7.4, "unit": "nM"}, {"measurement": "ED50", "setting": "Mus musculus [20]", "result": 41.4, "unit": "µmol/kg"}]}, {"smiles": "CN1CC[C@]23c4c5ccc(O)c4O[C@H]2C(NC(=O)CCC(=O)O)CC[C@@]3(O)[C@H]1C5", "note": "(some centres not stated)", "values": [{"measurement": "Ratio", "setting": "[3]", "result": 1.6}, {"measurement": "IC50", "setting": "[4]", "result": 144, "unit": "nM"}, {"measurement": "ED50", "setting": "Mus musculus [8]", "result": 30.3, "unit": "µmol/kg"}, {"measurement": "ED50", "setting": "Mus musculus [6]", "result": 9.8, "unit": "µmol/kg"}, {"measurement": "ED50", "setting": "Mus musculus [21]", "result": 0.27, "unit": "nM mouse-1"}]}]}
